Test results taken from ChEMBL document CHEMBL4699622, “Structural and Functional Study of the Klebsiella pneumoniae VapBC Toxin-Antitoxin System, Including the Development of an Inhibitor That Activates VapC” (J Med Chem, 2020).
The source made the active and inactive calls. No cut-off for these calls is given here. Residues, ends and D or L forms follow the SMILES beside them.

Legend:
Klebsiella pneumoniae [1] = assay: Inhibition of Klebsiella pneumoniae MGH78578 N-terminal His6-tagged VapB/C expressed in Escherichia coli BL21(DE3) protein-protein interaction assessed as activation of VapC-mediated RNAase activity at 100 uM measured after 1 hr using fluorophore-labelled RNA by spectrofluorimetric method
In short: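 Peptide (100 μM) was added to purified VapBC complex (10 μM), pretreated with 10 mM EDTA and then 10 mM Mg²⁺. The reaction used 40 U RNase inhibitor, 20 mM HEPES pH 7.5, 400 mM NaCl and 5 pM final fluorophore/quencher RNA. RFU from released VapC was read over 1 h at ex 490/em 520 nm. Mean of three independent replicates ± SD.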

Klebsiella pneumoniae [2] = assay: Binding affinity to Klebsiella pneumoniae MGH78578 N-terminal His6-tagged VapC expressed in Escherichia coli BL21(DE3) assessed as increase in RNAase activity measured after 1 hr using fluorophore-labelled RNA by spectrofluorimetric method
In short: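 Free VapC (10 μM) was stripped of metals with 10 mM EDTA, then exchanged into purification buffer with 10 mM Mg²⁺. It was incubated without the VapB partner, with 40 U RNase inhibitor, in 20 mM HEPES pH 7.5 and 400 mM NaCl with quenched fluorophore-labelled RNA (5 pM final). Fluorescence was followed for 1 h at ex 490/em 520 nm.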

[3] = Binding affinity to Klebsiella pneumoniae MGH78578 N-terminal His6-tagged VapC expressed in Escherichia coli BL21(DE3) by isothermal titration calorimetry
In short: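 Isothermal titration calorimetry was run at 25 °C with VapC, quantified by A280. Background was subtracted and the data were fitted to a single-site binding model.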

[4] = Inhibition of Klebsiella pneumoniae MGH78578 N-terminal His6-tagged VapB/C expressed in Escherichia coli BL21(DE3) protein-protein interaction assessed as activation of VapC-mediated RNAase activity measured after 1 hr using fluorophore-labelled RNA by spectrofluorimetric method
In short: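 Small molecule (1, 3.16 and 10 μM) was added to 10 μM VapBC complex. The complex was EDTA-stripped and Mg²⁺-reloaded, with 40 U RNase inhibitor, in 20 mM HEPES pH 7.5 and 400 mM NaCl with 5 pM final quenched RNA. RNase fluorescence was monitored for 1 h at ex 490/em 520 nm. Activity was expressed relative to free VapC. Screening was done in triplicate.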

inhibition (Klebsiella pneumoniae [1]) | Activity (Klebsiella pneumoniae [2]) | IC50 [4] | SMILES | Kd [3]
Active | – | – | CC[C@H](C)[C@H](NC(=O)[C@H](CC(C)C)NC(=O)[C@@H](NC(=O)[C@H](CC(N)=O)NC(=O)[C@@H](N)[C@@H](C)O)[C@@H](C)CC)C(=O)N[C@@H](CC(=O)O)C(=O)N[C@@H](CC(C)C)C(=O)N[C@@H](Cc1ccccc1)C(=O)O (H-TNILIDLF-OH) | –
Active | Active | – | CSCC[C@H](NC(=O)CN)C(=O)N[C@@H](CCC(=O)O)C(=O)N[C@@H](Cc1ccc(O)cc1)C(=O)N[C@@H](CCC(N)=O)C(=O)N[C@@H](CCCNC(=N)N)C(=O)N[C@@H](CCC(N)=O)C(=O)N[C@@H](CC(C)C)C(=O)O (H-GMEYQRQL-OH) | 110 nM
Active | – | – | CC[C@H](C)[C@H](NC(=O)[C@H](CC(C)C)NC(=O)[C@@H](NC(=O)[C@H](CC(N)=O)NC(=O)[C@@H](NC(=O)[C@@H](N)CC(=O)O)[C@@H](C)O)[C@@H](C)CC)C(=O)N[C@@H](CC(=O)O)C(=O)N[C@@H](CC(C)C)C(=O)N[C@@H](Cc1ccccc1)C(=O)N[C@@H](CO)C(=O)O (H-DTNILIDLFS-OH) | –
Active | – | – | CC[C@H](C)[C@H](NC(=O)[C@H](CC(C)C)NC(=O)[C@@H](NC(=O)[C@H](CC(N)=O)NC(=O)[C@@H](NC(=O)[C@@H](N)CC(=O)O)[C@@H](C)O)[C@@H](C)CC)C(=O)N[C@@H](CC(=O)O)C(=O)N[C@@H](CC(C)C)C(=O)N[C@@H](Cc1ccccc1)C(=O)O (H-DTNILIDLF-OH) | –
Active | Active | – | CSCC[C@H](NC(=O)CN)C(=O)N[C@@H](CCC(=O)O)C(=O)N[C@@H](Cc1ccc(O)cc1)C(=O)N[C@@H](C)C(=O)N[C@@H](CCCNC(=N)N)C(=O)N[C@@H](CCC(N)=O)C(=O)N[C@@H](CC(C)C)C(=O)O (H-GMEYARQL-OH) | 150 nM
Active | – | – | CC[C@H](C)[C@H](NC(=O)[C@H](CC(C)C)NC(=O)[C@@H](NC(=O)[C@H](CC(N)=O)NC(=O)[C@@H](N)[C@@H](C)O)[C@@H](C)CC)C(=O)N[C@@H](CC(=O)O)C(=O)N[C@@H](CC(C)C)C(=O)N[C@@H](Cc1ccccc1)C(=O)N[C@@H](CO)C(=O)O (H-TNILIDLFS-OH) | –

The remaining lines, values behind:

SMILES | inhibition (Klebsiella pneumoniae [1]) | Activity (Klebsiella pneumoniae [2]) | IC50 [4] | Kd [3]
CSCC[C@H](NC(=O)CN)C(=O)N[C@@H](CCC(=O)O)C(=O)N[C@@H](C)C(=O)N[C@@H](C)C(=O)N[C@@H](CCCNC(=N)N)C(=O)N[C@@H](CCC(N)=O)C(=O)N[C@@H](CC(C)C)C(=O)O (H-GMEAARQL-OH) | – | Active | – | –
CSCC[C@H](NC(=O)CN)C(=O)N[C@@H](CCC(=O)O)C(=O)N[C@@H](Cc1ccc(O)cc1)C(=O)N[C@@H](CCC(N)=O)C(=O)N[C@@H](CCCNC(=N)N)C(=O)N[C@@H](CCC(N)=O)C(=O)N[C@@H](CC(C)C)C(=O)N[C@@H](CCCNC(=N)N)C(=O)N[C@@H](CCCCN)C(=O)O (H-GMEYQRQLRK-OH) | – | Active | – | –
CCC1Oc2cc(S(=O)(=O)N3CCCC(C(=O)Nc4ccc(F)cc4)C3)c(C)cc2NC1=O (configuration not stated) | – | inactive | 400 nM | 22 nM
CSCC[C@H](NC(=O)CN)C(=O)N[C@@H](CCC(=O)O)C(=O)N[C@@H](C)C(=O)N[C@@H](CCC(N)=O)C(=O)N[C@@H](CCCNC(=N)N)C(=O)N[C@@H](CCC(N)=O)C(=O)N[C@@H](CC(C)C)C(=O)O (H-GMEAQRQL-OH) | Active | Active | – | 170 nM
CSCC[C@H](NC(=O)CN)C(=O)N[C@@H](CCC(=O)O)C(=O)N[C@@H](Cc1ccc(O)cc1)C(=O)N[C@@H](CCC(N)=O)C(=O)N[C@@H](CCCNC(=N)N)C(=O)N[C@@H](CCC(N)=O)C(=O)N[C@@H](CC(C)C)C(=O)N[C@@H](CCCNC(=N)N)C(=O)O (H-GMEYQRQLR-OH) | – | Active | – | –
NC(=O)NC(=O)CCN1CCC(C(=O)c2ccc(O)cc2)CC1 | – | inactive | 420 nM | 22 nM
